Source: PubChem
Hits are enriched below; roughly 9.5% of the tested compounds scored in any of these assays.
Htt clearance: clearance of mutant huntingtin inclusions, primary screen, imaging, HeLa Exon1htt(103Q)mCFP, confocal imaging; 47,000 tested, 0.42% active; inhibition, % at 1.5 µM; aggregate imaging; zero = plate's median compound well;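 active means inhibition of aggregate fluorescence above about 70%, also judged a hit by eye on the cell image, limit read from the data, passing the limit was not always enough; inconclusive means no rule stated for this call; inactive means not judged a hit on image review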;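 further: cells exposed to compound for three days before fixation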
M1 agonist: M1 muscarinic receptor agonists, primary screen, CHO-M1 cells, Fluo-4 calcium, agonist mode. Muscarinic acetylcholine receptor M1. Fluo-4 calcium fluorescence; stronger effect = higher value. B-score at 10 µM. 64,000 tested, 3% active;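 active means fluorescence rise, raw or as B-score row- and column-corrected plate score, outside the 99.7% band of its plate's samples, either direction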
D1 mod: D1 CRE-luciferase signal change, two-sided – cell-based, HEK293 D1, dopamine EC30, D1 allosteric modulator project, primary screen; B-score at 10 µM; AID 641, 2007; dopamine EC30 potentiation; actives deviate in either direction; D(1A) dopamine receptor (Homo sapiens), P21728; 58,000 tested, 5.9% active;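 active means luminescence count or its row- and column-corrected plate score outside the 99.7% band of the plate's sample wells, on either side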
Target sequence (P21728 whole entry, looked up): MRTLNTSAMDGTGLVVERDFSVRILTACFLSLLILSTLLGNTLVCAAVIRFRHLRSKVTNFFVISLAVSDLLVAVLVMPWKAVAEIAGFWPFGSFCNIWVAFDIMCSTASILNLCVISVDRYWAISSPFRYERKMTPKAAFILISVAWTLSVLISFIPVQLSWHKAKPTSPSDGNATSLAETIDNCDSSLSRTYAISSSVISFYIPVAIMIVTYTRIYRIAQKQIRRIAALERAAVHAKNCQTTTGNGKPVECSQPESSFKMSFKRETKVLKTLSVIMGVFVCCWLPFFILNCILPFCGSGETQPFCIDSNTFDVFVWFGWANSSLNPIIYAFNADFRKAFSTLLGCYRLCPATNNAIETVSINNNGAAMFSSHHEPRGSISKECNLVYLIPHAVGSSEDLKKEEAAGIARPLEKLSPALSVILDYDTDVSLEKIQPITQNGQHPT
M1 antag: antagonists of rat M1 muscarinic receptor. Muscarinic acetylcholine receptor M1 (Rattus norvegicus), P08482. 64,000 tested, 3.4% active. AID 628, 2007. CHO-M1 cells, Fluo-4 calcium, ACh EC80 antagonist mode; stronger effect = lower value. B-score at 10 µM;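 active means calcium fluorescence response, raw or row-and-column corrected B-score, differing from the plate sample mean either way at a set confidence level, mostly lower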
Jurkat tox 60K: cytotoxicity toward Jurkat T cells, primary screen, cytotoxicity control, cell-based, Jurkat E6.1, 60K MLSMR library; Jurkat E6.1 viability, ATP luminescence, 48 h; inhibition, % at 4 µM; 56,000 tested, 1.2% active;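 active means inhibition above the mean inhibition of all tested compounds plus 3 SD, cut at about 28% in these data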
HEK293 NFkB inh: inhibitors of PMA/ionomycin-induced NF-kB reporter, primary screen, antigen receptor NF-kB inhibitor project, cell-based, HEK-293 luciferase reporter, luminescence | HEK-293 NF-kB luciferase reporter | 62,000 tested, 0.21% active | inhibition, % at 3 µM;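 active means inhibition above the mean of all tested compounds plus 3 SD, cut at about 40% in these data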;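 further: 0% = stimulated DMSO wells and 100% = 10 µM reference inhibitor 5653914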
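Timing: 1 h pretreatment, 16 h stimulation, 37 °C; system: HEK-293 cells with stable firefly luciferase reporter driven by four HIV NF-kB elements; doses: 3 µM once, 0.30% DMSO; measured by: luciferase luminescence; control set: DMSO and 10 µM reference inhibitor; repeats: single test; reagent: PMA plus ionomycin mix as NF-kB-activating stimulus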
M1 ag confirm: rat M1 muscarinic receptor agonists, confirmation, CHO-M1 cells, Fluo-4 calcium, duplicate retest | shares compounds with M1 agonist | Fluo-4 calcium fluorescence, agonist mode; actives lie on both sides | fluorescence change (max-min) at 10 µM | 1,700 tested, 19% active;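 active means fluorescence change differs from the solvent-only DMSO control mean at a set confidence level in both duplicate runs; inconclusive means differs from solvent-only control mean in just one of two runs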;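 further: an EC20 dose of acetylcholine follows compound addition during the same imaging run; raw fluorescence intensity difference in instrument units with no normalization to controls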
M4 agonist ctr: agonist activity at rat M4 receptor, confirmation, counter-screen for M1 allosteric modulator project, cell-based, agonist mode; shares compounds with M1 agonist; CHO M4/Gqi5 cells, Fluo-4 calcium fluorescence; actives lie on both sides; fluorescence change (max-min) at 10 µM; 1,700 tested, 9% active; AID 1741, 2009;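 active means fluorescence change differing from the plate's solvent-only control wells at 99.7% confidence in both duplicates, whether higher or lower; inconclusive means differs from solvent controls in only one of two duplicates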
An asterisk follows results filed as active; ? = inconclusive; . = no result given.

SMILES | Htt clearance | M1 agonist | D1 mod | M1 antag | Jurkat tox 60K | HEK293 NFkB inh | M1 ag confirm | M4 agonist ctr
Cc1ccc(S(=O)(=O)Nc2cc(C(=O)N3CCC4(CC3)OCCO4)ccc2N2CCCCC2)cc1 | 28 | 2.8* | 0.34 | -0.42 | -3 | 16 | -9.9 | -20
C=COCCn1c(C)c(C(=O)OCC)c2cc(O)ccc21 | . | -0.55 | -0.015 | -0.49 | 6 | 17 | . | .
CCC(C)N1C(=O)NC(=O)C2(Cc3c(ccc4ccccc34)N(C)C2)C1=O (stereo unspecified) | 2 | 13* | -1.7 | -2.1 | 2 | 11 | ? | ?
CCCCC12CNCC(C)(CNC1)C2=O | 41 | -0.55 | -0.79 | 0.61 | -9 | 4 | . | .
CCCCn1c(O)c(C(C)=NCCc2ccccc2)c(=O)[nH]c1=O | ? | 0.32 | 2.1 | 0.022 | 9 | 12 | . | .
CCN(CC)c1ccc(N=Cc2c(O)n(-c3ccccc3C)c(=O)[nH]c2=O)cc1 | 2 | 22* | . | -0.55 | . | . | 46 | 17
O=C1NC(=O)C2(Cc3ccccc3N3CCCC32)C(=O)N1Cc1ccccc1 (stereo unspecified) | . | 0.47 | -0.047 | 0.31 | 3 | 15 | . | .
COc1ccc2nc(NC(=O)CCc3nc(C4=CCN(C)CC4)no3)sc2c1 | . | 5.1* | -2.3 | -0.23 | -3 | 15 | -1.6 | -41
Cn1cc(C(=O)N2CCC3(CC2)OCCO3)c2c3ccccc3n(C)c2c1=O | . | -0.089 | 0.86 | 0.0014 | -4 | -6 | . | .
COc1ccc(N=C2SCCCN2C)cc1 | 25 | . | . | . | . | . | . | .
COc1ccc(CCn2c(O)c(C=NCCCN(C)C)c(=O)[nH]c2=O)cc1OC | 39 | 0.32 | 0.47 | 0.31 | -5 | 4 | . | .
COc1ccc2c(c1)c(C(=O)CN1CCN(C)CC1)c(C)n2Cc1ccccc1 | -15 | 2.6* | -0.42 | -0.47 | -1 | 4 | ? | -71
CCC(=NCc1ccc2c(c1)OCO2)c1c(O)n(C)c(=O)n(C)c1=O | 6 | 2.9* | . | -0.61 | 11 | 9 | 12 | -35
O=C1NC(=O)C2(Cc3c(nc4ccccn4c3=O)N3CCCCCC32)C(=O)N1Cc1ccccc1 (stereo unspecified) | 24 | 12* | -0.31 | 0.26 | -1 | 12 | -11 | -22
Cc1ccc(S(=O)(=O)N2CC3CC(C2)c2cccc(=O)n2C3)cc1 (stereo unspecified) | -8 | . | . | . | . | . | . | .
Cn1c2ccccc2c2c(C(=O)N3CCC4(CC3)OCCO4)cn(C3CCCCC3)c(=O)c21 | . | 4.3* | -0.53 | -0.67 | . | 15 | -14 | -54
CCCCn1c(NC(=O)c2ccco2)c(C(=O)OCC)c2nc3ccccc3nc21 | -36 | 6.6* | 0.88 | -0.37 | 16 | 7 | 24 | ?
COc1cc2nc(CN3CC=C(c4ccccc4)CC3)[nH]c(=O)c2cc1OC | . | 0.047 | -1.9 | 0.99 | -3 | 12 | . | .
CCC(=NCCN1CCCCC1)c1c(O)n(C)c(=O)n(C)c1=O | 54 | -0.35 | . | -0.37 | . | . | . | .
CC(C)Cn1cc(C(=O)N2CCC3(CC2)OCCO3)c2c3ccccc3n(C)c2c1=O | -19 | 3* | -1.2 | -1.6 | -2 | -1 | -2 | -19
CN(C)P1(N(C)C)=Nc2c(c(N)nn2C)C(c2ccccc2)=N1 | -9 | -0.023 | 0.21 | 0.38 | . | 13 | . | .
O=C(c1cccs1)C1CN2CCC1CC2 (stereo unspecified) | . | 8.4* | -0.12 | -5.5* | -3 | 12 | 32 | 15
Nc1c(C(=O)OC2CCCCC2)c2nc3ccccc3nc2n1CC1CCCO1 (stereo unspecified) | 7 | 4.1* | -1.5 | 0.2 | -4 | 9 | -8.5 | -46
